G6PDH CS – L. mesenteroides G6PDH inhibitors, counter-screen for G6PDH-coupled screening assays, biochemical, Leuconostoc mesenteroides enzyme; inhibition, % at 5 µM; glucose-6-phosphate dehydrogenase [Leuconostoc mesenteroides]; hit rate 0.12% among 200,000; Purified L. mesenteroides G6PDH, diaphorase/resazurin coupled fluorescence, 45 min; in the data active means inhibition above about 50%
PMI act hi M6P – human PMI activators, high substrate, primary screen, biochemical, fluorescence intensity, near-saturating mannose 6-phosphate. activation factor at 20 µM. hit rate 0.34% among 190,000. coupled PMI enzyme assay, resazurin fluorescence, 20 min; active compounds read high; 1 = untreated enzyme, 0 = substrate-free blank. Mannose-6-phosphate isomerase (Homo sapiens), P34949;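 active means activation factor of 2 or more at 20 µM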
Target sequence (P34949 whole entry, looked up): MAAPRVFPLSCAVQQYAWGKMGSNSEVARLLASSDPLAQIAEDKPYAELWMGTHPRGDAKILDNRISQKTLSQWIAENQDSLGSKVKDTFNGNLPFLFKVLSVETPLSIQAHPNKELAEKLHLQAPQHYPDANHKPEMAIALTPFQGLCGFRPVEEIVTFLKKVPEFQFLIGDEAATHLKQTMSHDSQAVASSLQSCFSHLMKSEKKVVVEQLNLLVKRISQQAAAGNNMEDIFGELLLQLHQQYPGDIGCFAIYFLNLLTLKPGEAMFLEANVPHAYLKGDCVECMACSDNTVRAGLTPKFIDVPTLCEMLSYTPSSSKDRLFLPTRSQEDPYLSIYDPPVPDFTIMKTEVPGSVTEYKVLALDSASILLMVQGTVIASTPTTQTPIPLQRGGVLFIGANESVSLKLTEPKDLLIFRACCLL
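Test system: human phosphomannose isomerase with PGI, G6PDH, diaphorase coupling enzymes; Amount: PMI at 15 ng/mL final; Reagent: Mannose-6-phosphate 1.0 mM (near-saturating) plus 0.22 mM NADP+; Timing: 20 min, room temperature; Technique: resorufin fluorescence at Ex 544/Em 590 nm; Dosing: 20 µM single dose.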
Diaphorase inh – diaphorase inhibitors and chemical oxidizers, primary screen, counter-screen for diaphorase-coupled primary assays, biochemical, uHTS, resorufin fluorescence | inhibition, % at 20 µM | diaphorase resazurin-to-resorufin fluorescence, NADH, 16 min; bacterial (C. kluyveri) enzyme, not human | hit rate 0.69% among 190,000;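 active means primary screen inhibition at 20 µM above a set limit, cut at about 50% in these data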
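Benchmarks: positive control wells lacking NADH, neutral wells with DMSO only. System: bacterial diaphorase enzyme (C. kluyveri). Input: 0.14 U/mL diaphorase, enzyme working solution. Detection: resorufin fluorescence, excitation 544 nm, emission 590 nm. Times: 16-min room-temperature incubation before reading.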
Diaph act CS – compounds boosting diaphorase resazurin reduction – biochemical, uHTS, resorufin fluorescence, counter-screen for diaphorase-coupled primary assays, primary screen; Diaphorase/resazurin coupled assay, 16 min; active compounds read high; 1 = vehicle wells, 0 = NADH-free wells; activation factor at 20 µM; hit rate 0.005% among 190,000; AID 1229, 2008;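 active means diaphorase activity raised at least twofold by the compound at 20 µM; inactive means activation factor below 2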
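Material: purified diaphorase enzyme from Clostridium kluyveri; Also added: 0.114 mM NADH and 0.1 mM resazurin, final amounts; Doses: single compound dose of 20 µM, 1% DMSO final; Times: 16 min enzyme reaction, ambient temperature; Detection: resorufin fluorescence, excitation 544 nm, emission 590 nm; Measure: increased resorufin signal from activators or reducing compounds.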
PMI act – activators of human PMI, primary screen, biochemical, fluorescence intensity, near-Km mannose 6-phosphate; purified human PMI, coupled resazurin fluorescence, 20 min; active compounds read high; 1 = vehicle control, 0 substrate-free wells; activation factor at 20 µM; hit rate 0.005% among 190,000;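 active means activation factor of 2 or more at 20 µM, relative to plate controls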
Each line names hits and unclear results; the compound was inactive in the other large screens. An excerpt weighted towards active compounds, which were near 1.1% of everything screened.

Cc1ccc(/C=C2\CCCC3=C2NC(=S)NC3c2ccc(C)cc2)cc1 (stereo unspecified)	PMI act hi M6P 2
CCC(=O)Nc1cccc(C(=O)c2ccc(C)c(C)c2)c1	none
CC(C)(C)C(=O)NC(=S)Nc1sc2c(c1C(N)=O)CCC2	Diaphorase inh 50.3
CC/C(=N/Nc1ccccc1Cl)c1cnnc(-c2ccccc2)n1	PMI act hi M6P 2.1
Cc1ccc(C)c(/C=N/n2cc(-c3ccccc3)[nH]c2=S)c1	Diaphorase inh 76
O=C(CSc1ncccc1C(=O)O)c1ccc2ccccc2c1	none
O=C(NC(=S)Nc1ccc(S(=O)(=O)Nc2ncccn2)cc1)c1ccc(Br)cc1	none
COc1coc(C(O)C[N+](=O)[O-])cc1=O (stereo unspecified)	none
CCOC(=O)N=Nc1c2ccccc2c2nc3no[nH]c3nc12	G6PDH CS 55
Cc1ccc(NS(=O)(=O)c2ccc(OCC(N)=O)cc2)cc1	none
CC(O)CNCc1ccccc1C(F)(F)F (stereo unspecified)	none
CC/C(=N/Nc1ccc(Cl)cc1)c1cnnc(SC)n1	PMI act hi M6P 2.5
Clc1cccc(Cl)c1COc1ccccc1CNn1cnnc1	none
O=C(c1cc2c(=O)n3ccccc3nc2s1)N1CCc2ccccc2C1	Diaphorase inh 57
COc1ccc(N/C=C2\CCc3ccccc3C2=O)cc1	G6PDH CS 61.7, Diaphorase inh 89.8
COc1cc(OC)cc(C(=O)N(CCCN2C(=O)c3cccc4cccc(c34)C2=O)c2cccc(OC)c2)c1	Diaphorase inh 52.6
CC(C)CCN(C(=O)COc1ccc(C#N)cc1)c1c(N)n(Cc2ccccc2)c(=O)[nH]c1=O	none
CCOC(=O)N1CCN(C2=Nc3cccc4cccc2c34)CC1	G6PDH CS 58.3
CCCn1c(C)nc2c(c1=O)c1nc3ccccc3nc1n2CCC1=CCCCC1	none
COc1ccc(-c2csc(NC(=O)CSc3nc(SC)ns3)n2)cc1	none
CN(C)Cc1c(O)ccc2c3c(c(=O)oc12)CCCCC3	none
COc1ccc(NC(=S)Nc2ccc3nccnc3c2)cc1	Diaphorase inh 65
Cc1c(-c2cccc(Cl)c2)nc2ccccc2c1C(=O)OCC(=O)Nc1ccc2c(c1)OCO2	none
CC(=O)Nc1cc(Cl)ccc1OS(=O)(=O)c1ccc(C)cc1	none
O=C(CCl)Nc1nc(-c2ccco2)c(-c2ccco2)s1	Diaphorase inh 65
Oc1ccc(-c2nc(-c3ccc(O)c(O)c3)cs2)cc1	Diaphorase inh 63
CN1CCN(C(=O)c2cc(C(C)(C)C)cc(C(C)(C)C)c2)CC1	none
COCCCN(CC(=O)O)S(=O)(=O)c1cccc(Cl)c1	none
CC1(C)Cc2c(sc(NC(=S)NC(=O)c3ccccc3)c2C(=O)O)CO1	Diaphorase inh 78.4
COc1ccc(/C=N/NC(=O)CCN2CCN(c3ccccc3)CC2)c(OC)c1OC	none
O=C(CSc1nc2ccccc2s1)Nc1cc(C(=O)O)cc(C(=O)O)c1	Diaphorase inh 61.7
O=C1c2ccccc2C(=O)c2c1cccc2N1CCOCC1	none
CSc1nncc(/C(C)=N\Nc2ccccc2C)n1	PMI act hi M6P 2.2
O=C(CSc1nc2ccccc2s1)Nc1ccc2c(c1)oc1ccccc12	none
CCc1ccccc1NC(=S)N(CCN(C)C)C(C)c1cccnc1 (stereo unspecified)	none
O=C1/C(=C/Nc2ccc3c(c2)OCO3)CCc2ccccc21	G6PDH CS 53.1, Diaphorase inh 74.8
O=C1CC(SC2=NCCS2)C(=O)N1c1cccc(Cl)c1Cl (stereo unspecified)	none
CC(=O)c1cccc(CN2CCCC(CCC(=O)NCc3ccccc3F)C2)c1 (stereo unspecified)	none
Cc1cc(C(=O)N/N=C/c2ccc(O)c(O)c2O)c(C)n1-c1ccccc1	Diaphorase inh 88.8
COCCN(CC(=O)NC1CCCCC1)C(=O)CCCC(=O)Nc1ccccn1	none
C=CCN(CC=C)C(=O)C(=O)c1ccn(-c2c(C)csc2C(=O)OC)c1	none
Cc1ccc(/C=N/Nc2cccc3cccnc23)c(O)c1	PMI act hi M6P 2
CC1(C)Cc2c(sc(NC(=O)c3ccco3)c2C(=O)O)CO1	none
CC1=[N+](C)c2c(ccc3cccnc23)C1(C)C	Diaphorase inh 65.4
CCOC(=O)c1cc2c(=O)n3ccccc3nc2n(C(C)C)c1=NC(=O)c1ccncc1	PMI act hi M6P 2.2, Diaphorase inh 65.3
COc1ccc(C2C=C(Nc3ccccc3)C(=O)N2c2ccccc2)cc1OC (stereo unspecified)	none
CC1CC(C)(C)CC2(C1)NC(=S)N(c1ccccc1)N2 (stereo unspecified)	PMI act hi M6P 2
O=C(CSc1nc2ccccc2s1)Nc1ccc(Cl)c(C(=O)O)c1	PMI act hi M6P 2.3
CCOC(=O)c1c2c3c(c(Cl)ccc3[nH]c1=O)C(=O)c1ccccc1-2	PMI act hi M6P 2
S=C1NC2(CCCCC2)NN1c1ccccc1	PMI act hi M6P 2.9
Cc1oc2c(c1C(=O)c1ccc(Cl)cc1)C(=O)C(=O)c1ccccc1-2	G6PDH CS 60, Diaphorase inh 60
COc1ccc(NC(=S)Nc2ccc3snnc3c2)cc1	none
Cc1cccc(-n2c3nc(=O)[nH]c(=O)c-3cc3cc([N+](=O)[O-])ccc32)c1	Diaphorase inh 53
Cc1cccc(Cn2nnc3c2C(=O)c2ccccc2C3=O)c1	G6PDH CS 54.1
COc1ccccc1N1Cc2ccccc2C1	none
C[C@@H]1CN(CCCn2c3ccccc3c3ccccc32)C[C@H](C)N1	none
Fc1ccc(-c2n[nH]c(=S)c3ccccc23)cc1	PMI act hi M6P 2.4
O=C(C1CCCO1)N1CCN(C(=S)Nc2ccccc2C(F)(F)F)CC1 (stereo unspecified)	none
CN(Cc1c(O)ccc2c1oc(=O)c1ccccc12)C1CCCCC1	Diaphorase inh 93.8
Cc1oc2c(c1C(=O)N1CCC(C)CC1)C(=O)c1ccccc1C2=O	G6PDH CS 56.5
OCCC1CN(C2CCN(c3ccccc3)CC2)CCN1Cc1ccc(F)c(F)c1 (stereo unspecified)	none
O=C(Cc1csc(N2CCOCC2)n1)N/N=C/c1ccc(O)c(O)c1O	Diaphorase inh 82.8
O=C1c2ccccc2C(O)(Cc2ccccc2)N1CCCN1CCOCC1 (stereo unspecified)	none
CN(C)c1ccc(NC(=O)c2ccc(Cn3cc([N+](=O)[O-])cn3)cc2)cc1	none

From PubChem BioAssay
